# Published values from different studies.
# Compare with care: the assays were run in different laboratories.
Compound,tested on,test,test system,conditions,quantity,result
C[C@]1(CO)[C@H]2CC[C@@H]3CN(Cc4ccccc4)[C@@H](C4=CCOC4=O)C[C@H]3[C@]2(C)CC[C@H]1O,unidentified human coronavirus,cytopathic effect,MRC5,"25 µM, 72 h",inhibition,34.9%
COc1cc(Nc2nccc(-c3cnn4nc(OC)ccc34)n2)cc(C(F)(F)F)c1,SK-N-FI,"cell growth or viability, ATP luminescence",,,IC50,250 nM
CC(C)CCN1C[C@H]2CC[C@@H]3[C@]4(C)COC(C)(C)O[C@@H]4CC[C@@]3(C)[C@@H]2C[C@@H]1C1=CCOC1=O,unidentified human coronavirus,cytopathic effect,MRC5,"25 µM, 72 h",inhibition,22%
C=CC(=O)N1CCC[C@@H](n2nc(-c3ccc(Oc4ccccc4)cc3)c3c(N)ncnc32)C1,Granta-519,"cell growth or viability, ATP luminescence",,72 h,GI50,10300 nM
CC(C)C[C@H](NC(=O)OCc1ccccc1)C(=O)N1CCC[C@H]1C(=O)Nc1ccc(C#CC#Cc2ccc(NC(=O)[C@@H]3CCCN3C(=O)[C@H](CC(C)C)NC(=O)OCc3ccccc3)cc2)cc1,Hepatitis C virus,"viral replication, inhibitor, luciferase","Huh-5-2, GETYPE1B","72 h, replicon",EC50,> 10000 nM
Nc1nc(N)c2ncn([C@H]3O[C@H](CO)[C@@H](F)[C@@H]3F)c2n1,Hepatitis C virus,"viral replication, inhibitor",Huh-7,replicon,EC50,> 10000 nM
CCOC(=O)N[C@H](C(=O)N1CCC[C@@H]1C(=O)Nc1ccc(C#CC#Cc2ccc(NC(=O)[C@H]3CCCN3C(=O)[C@@H](NC(=O)OCC)C(C)C)cc2)cc1)C(C)C,Hepatitis C virus,"viral replication, inhibitor, luciferase","Huh-5-2, GETYPE1B","72 h, replicon",EC50,> 10000 nM
CCCCN1C[C@H]2CC[C@@H]3[C@](C)(COC(C)=O)[C@H](OC(C)=O)CC[C@@]3(C)[C@@H]2C[C@@H]1C1=CCOC1=O,unidentified human coronavirus,cytopathic effect,MRC5,"25 µM, 72 h",inhibition,54.7%
CC(C)C[C@H](NC(=O)[C@H](Cc1ccccc1)NC(=O)c1cnccn1)B(O)O,DLD-1,"cell growth or viability, ATP luminescence",,,IC50,14 nM
CC#CC(=O)N1CC[C@@H](n2cc(-c3ccc(Oc4c(F)cccc4F)cc3)c3c(N)n[nH]c(=O)c32)C1,Z-138,"cell growth or viability, ATP luminescence",,72 h,GI50,6960 nM
COC(=O)N[C@H](C(=O)N1CCC[C@H]1c1nc(-c2ccc(-c3ccc(-c4c[nH]c([C@@H]5CCCN5C(=O)[C@@H](NC(=O)OC)C(C)C)n4)cc3)cc2)c[nH]1)C(C)C,Hepatitis C virus,"viral replication, inhibitor, luciferase","Huh-5-2, GETYPE1B","72 h, replicon",EC50,0.0266 nM
COC(=O)N[C@H](C(=O)N1CCC[C@H]1c1ncc(-c2ccc(-c3ccc(-c4cnc([C@@H]5CCCN5C(=O)[C@@H](NC(=O)OC)C(C)C)[nH]4)cc3)cc2)[nH]1)C(C)C,Hepatitis C virus,"viral replication, inhibitor","Huh-7, GETYPE2A",replicon,EC50,0.02 nM
Cc1ccc(CN2C[C@H]3CC[C@@H]4[C@]5(C)COC(C)(C)O[C@@H]5CC[C@@]4(C)[C@@H]3C[C@@H]2C2=CCOC2=O)cc1,unidentified human coronavirus,cytopathic effect,MRC5,"25 µM, 72 h",inhibition,98.8%
CCOC(=O)N[C@@H](CC(C)C)C(=O)N1CCC[C@H]1C(=O)Nc1cccc(C#CC#Cc2cccc(NC(=O)[C@@H]3CCCN3C(=O)[C@H](CC(C)C)NC(=O)OCC)c2)c1,Hepatitis C virus,"viral replication, inhibitor, luciferase","Huh-5-2, GETYPE1B","72 h, replicon",EC50,0.0399 nM
